Reference: paper PMC5624728 (Journal of pharmaceutical innovation, 2017)
In brackets after ≈: the same amount, converted by molar mass. Several values for one entry are separate records, joined by “and”; a condition that tells them apart may be missing. Identical values can stand only once. Like-named read-outs stand apart in the source and are kept apart here.

Key:
[1] = Solubility of CSIC in acetonitrile, water and water/acetonitrile; assay type: physicochemical; details: room temperature, 5 days
[2] = CSIC solubility in cosolvent matrixes; assay type: physicochemical
[3] = test system: HEC-1A human endometrial epithelial cells; details: 24 h exposure, MTT
[4] = test system: NNRTI resistance mutation K103N; details: compared to other NNRTIs; cited from earlier work
Oxidation stability = assay type: physicochemical; details: 3% H2O2, room temperature, up to 10 days
Outline: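 Test compound dissolved at 100 μg/mL final in 40% (v/v) aqueous acetonitrile containing 3% H2O2. Kept at room temperature. Aliquots taken at set intervals up to 10 days. Drug content quantified by HPLC (flow 1.4 mL/min). Results given as mean ± standard deviation.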

[5] = pH stability of CSIC in solution; assay type: physicochemical
[6] = test system: J774A.1 mouse macrophage cells; details: J774A.1, 24 h exposure, MTT
HIV-1 = details: antiviral EC50; cited from earlier work
HIV-1 RT = details: tight-binding inhibitor; cited from earlier work
Photolysis stability = assay type: physicochemical
Outline: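 Half of each group was foil-wrapped as the dark control. All were held at 30 °C/65% RH under fluorescent light (2 × 20 watts) for 12 days. Aliquots at set times were assayed by HPLC. Light versus dark was compared by a repeated-measures mixed model with pairwise comparisons.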

[7] = 25 °C/60% RH and 65 °C, at least 10 days, 40% acetonitrile

NC(=O)c1[nH]c2ccc(Cl)cc2c1S(=O)(=O)c1ccccc1 [CSIC, 5-chloro-3-[phenylsulfonyl] indole-2-carboxamide]
Solubility ([1]; 40% (v/v) acetonitrile): 0.36 mg/mL and 1.1 mM
Solubility ([1]; 100% acetonitrile): 1.7 mg/mL and 5.1 mM
Solubility ([1]; water): 0.0014 mg/mL and 4.3 μM
Solubility ([2]; S1: PEG 400 0%, propylene glycol 50%, glycerin 50%): 5.23 mg/mL (≈ 15.6 mM)
Solubility ([2]; S2: PEG 400 12.5%, propylene glycol 37.5%, glycerin 50%): 10.60 mg/mL (≈ 31.7 mM)
Solubility ([2]; S3: PEG 400 12.5%, propylene glycol 50%, glycerin 37.5%): 12.85 mg/mL (≈ 38.4 mM)
Solubility ([2]; S4: PEG 400 25%, propylene glycol 25%, glycerin 50%): 12.85 mg/mL (≈ 38.4 mM)
Solubility ([2]; S5: PEG 400 25%, propylene glycol 37.5%, glycerin 37.5%): 17.08 mg/mL (≈ 51 mM)
Solubility ([2]; S6: PEG 400 25%, propylene glycol 50%, glycerin 25%): 19.99 mg/mL (≈ 59.7 mM)
Solubility ([2]; S7: PEG 400 37.5%, propylene glycol 12.5%, glycerin 50%): 20.46 mg/mL (≈ 61.1 mM)
Solubility ([2]; S8: PEG 400 37.5%, propylene glycol 25%, glycerin 37.5%): 21.81 mg/mL (≈ 65.1 mM)
Solubility ([2]; S9: PEG 400 37.5%, propylene glycol 37.5%, glycerin 25%): 24.63 mg/mL (≈ 73.6 mM)
Solubility ([2]; S10: PEG 400 37.5%, propylene glycol 50%, glycerin 12.5%): 22.59 mg/mL (≈ 67.5 mM)
Solubility ([2]; S11: PEG 400 50%, propylene glycol 0%, glycerin 50%): 22.86 mg/mL (≈ 68.3 mM)
Solubility ([2]; S12: PEG 400 50%, propylene glycol 12.5%, glycerin 37.5%): 23.67 mg/mL (≈ 70.7 mM)
Solubility ([2]; S13: PEG 400 50%, propylene glycol 25%, glycerin 25%): 24.31 mg/mL (≈ 72.6 mM)
Solubility ([2]; S14: PEG 400 50%, propylene glycol 37.5%, glycerin 12.5%): 28.21 mg/mL (≈ 84.3 mM)
Solubility ([2]; S15: PEG 400 50%, propylene glycol 50%, glycerin 0%): 28.64 mg/mL (≈ 85.5 mM)
Solubility ([2]; S16: PEG 400:propylene glycol:glycerin 10:2:4 (PEG 400 62.5%)): 22.7 mg/mL (≈ 67.8 mM)
Solubility ([2]; S17: PEG 400:propylene glycol:glycerin 10:3:3 (PEG 400 62.5%)): 20.7 mg/mL (≈ 61.8 mM)
Solubility ([2]; S18: PEG 400:propylene glycol:glycerin 10:4:2 (PEG 400 62.5%), i.e. 5:2:1 w/w/w): 30.2 mg/mL (≈ 90.2 mM)
Solubility ([2]; S19: PEG 400:propylene glycol:glycerin 6:1:1 (PEG 400 75%)): 29.1 mg/mL (≈ 86.9 mM)
Solubility ([2]; S20: PEG 400:propylene glycol:glycerin 3:1:0 (PEG 400 75%)): 28.8 mg/mL (≈ 86 mM)
50% cytotoxic concentration (CC50) [3]: greater than 5 μg/mL
activity against K103N [4]: retaining good activity
log P: ~ 3
Log P (1:1 (v/v) octanol/water): 3.72
Log P (1:2 (v/v) octanol/water): 3.72
Log P (2:1 (v/v) octanol/water): 3.69
drug loss (Oxidation stability): 20%
drug loss ([5]; all pH conditions (1.2-10), at least 10 days, room temperature): < 5%
drug detected compared to time zero ([5]; all pH conditions, each time point up to 10 days): more than 95%
50% cytotoxic concentration (CC50) [6]: greater than 5 μg/mL
EC50 (HIV-1): ~1 nM and 1 nM
binding and dissociation behaviour (HIV-1 RT): binds rapidly but then dissociates very slowly
stability stored in the dark (Photolysis stability; dark, 30 °C/65% RH, at least 12 days): stable
decline of drug concentration (Photolysis stability; fluorescent light source (2 × 20 watts), 12 days): 4%
drug concentration over time [7]: remained unchanged
